# Source: ChEMBL document CHEMBL1144441, “Identification of a novel cardenolide (2''-oxovoruscharin) from Calotropis procera and the hemisynthesis of novel derivatives displaying potent in vitro antitumor activities and high in vivo tolerance: structure-activity relationship analyses” (J Med Chem, 2005)
# Experiments:
# Mus musculus [1] = experiment: Maximum tolerated dose after intraperitoneal administration in mouse (period of 28 days); not determined; type: functional
# How it was run: (§1)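 Healthy, non-tumour-bearing B6D2F1 mice given one acute intraperitoneal dose, three mice per dose group, doses 5, 10, 20, 40, 80, 120 and 160 mg/kg. Survival and body weight followed for 28 days after injection. MTD is the highest single dose causing no deaths over the period.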
# A549 = experiment: Concentration required for 50% growth inhibition of human A549 cancer cell lines after 3 days of culture; type: functional, cell-based; details: A549, 72 h
# How it was run: (§2)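 MTT overall-growth assay on the five lines. Cells were plated for 24 h at 10 000–40 000 cells/mL, depending on cell type. Nine concentrations from 10^-9 to 10^-5 M in semilog steps were applied for 72 h. Formazan was read at 570 nm against a 630 nm reference, in sextuplicate. IC50 = concentration reducing overall growth by 50% versus untreated control.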
# U373 MG = experiment: Concentration required for 50% growth inhibition of human U373 cancer cell lines after 3 days of culture; type: functional, cell-based, U-373MG ATCC; details: 72 h; how it was run: as §2
# HCT-15 = experiment: Concentration required for 50% growth inhibition of human HCT-15 cancer cell lines after 3 days of culture; type: functional, cell-based; details: HCT-15, 72 h; how it was run: as §2
# [2] = Concentration required for 50% growth inhibition of human Hs 683 cancer cell lines after 3 days of culture; type: functional, cell-based; details: 72 h; how it was run: as §2
# LoVo = experiment: Concentration required for 50% growth inhibition of human LoVo cancer cell lines after 3 days of culture; type: functional, cell-based; details: 72 h; how it was run: as §2
# [3] = biological target: Sodium/potassium-transporting ATPase subunit alpha-1 (Sus scrofa, UniProt P05024); experiment: In vitro inhibitory activity against porcine Na+/K+-ATPase
# How it was run: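 Porcine cerebral cortex Na+/K+-ATPase (3 × 10-3 units), preincubated 30 min at 37 °C in 30 mM Tris-HCl pH 7.4, 5 mM MgCl2 with inhibitor (1 to 50 000 nM). ADP formation coupled via pyruvate kinase/lactate dehydrogenase, excess phosphoenolpyruvate, to NADH oxidation.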
# Mus musculus [4] = experiment: Maximum tolerated dose after intraperitoneal administration in mouse (period of 28 days); type: functional; how it was run: as §1
SMILES,MTD (Mus musculus [1]) [mg/kg],IC50 (A549) [µM],IC50 (U373 MG) [µM],IC50 (HCT-15) [µM],IC50 [2] [µM],IC50 (LoVo) [µM],IC50 [3] [µM],MTD (Mus musculus [4]) [mg/kg]
CC(=O)CCC(=O)OC[C@]12C[C@H]3OC4(O)[C@@H](O[C@H](C)C[C@@]45NC(=O)CS5)O[C@@H]3C[C@@H]1CC[C@@H]1[C@@H]2CC[C@]2(C)[C@@H](C3=CC(=O)OC3)CC[C@]12CO (stereo not given in full),20,0.463,3.23,3.24,0.758,3,,
C[C@@H]1C[C@@]2(N=C(N)CS2)C2(O)O[C@@H]3C[C@@]4(COC(=O)c5ccccc5)[C@@H](CC[C@@H]5[C@@H]4CC[C@]4(C)[C@@H](C6=CC(=O)OC6)CC[C@]54CO)C[C@H]3O[C@@H]2O1 (stereo not given in full),,> 10,> 10,> 10,> 10,> 10,> 50,>40
C[C@@H]1C[C@@]2(N=C(N)CS2)C2(O[Si](C)(C)C)O[C@@H]3C[C@@]4(C=O)[C@@H](CC[C@@H]5[C@@H]4CC[C@]4(C)[C@@H](C6=CC(=O)OC6)CC[C@]54CO[Si](C)(C)C)C[C@H]3O[C@@H]2O1 (stereo not given in full),,7.54,> 10,> 10,8.6,> 10,50,>160
